Experimental data taken from ChEMBL document CHEMBL4325889, “Natural products hybrids: 3,5,4'-Trimethoxystilbene-5,6,7-trimethoxyflavone chimeric analogs as potential cytotoxic agents against diverse human cancer cells” (Eur J Med Chem, 2019).

Assays:
Format in all cases: functional
[1] = test system: HL-60(TB); assay: Growth inhibition of human HL-60(TB) cells at 10 uM after 48 hrs by SRB assay relative to control; conditions: HL-60, 48 h, read-out: GI
Procedure, shortened: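 Run at NCI under its standard single-dose protocol against a leukemia cell panel. Cells were exposed to 10 µM; growth was read by sulforhodamine B staining of cellular protein and expressed as % growth inhibition versus untreated control. Values above 100% mean the cell population fell below the starting count (cytocidal). Each value is the average of duplicates.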

[2] = test system: HCC 2998; assay: Growth inhibition of human HCC2998 cells at 10 uM after 48 hrs by SRB assay relative to control; conditions: HCC 2998, 48 h, read-out: GI
Procedure, shortened: (§1)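 Screened at the National Cancer Institute by the standard NCI protocol using the sulforhodamine B assay, which measures cellular protein. Single dose of 10 µM. Result is percent growth inhibition; values above 100% mean cell number fell below the initial population. Values are the average of duplicates.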

[3] = test system: NCI-H322M; assay: Growth inhibition of human NCI-H322M cells at 10 uM after 48 hrs by SRB assay relative to control; conditions: read-out: GI; procedure, shortened: as §1
[4] = test system: TK-10; assay: Growth inhibition of human TK10 cells at 10 uM after 48 hrs by SRB assay relative to control; conditions: TK-10, 48 h, read-out: GI
Procedure, shortened: (§2)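 NCI screen against its human cancer cell line panel by the standard NCI protocol, SRB protein stain. Single dose of 10 μM. Percent growth inhibition versus control; values above 100% mean the cell population fell below the starting number. Each value is the mean of duplicates.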

[5] = test system: K562; assay: Growth inhibition of human K562 cells at 10 uM after 48 hrs by SRB assay relative to control; conditions: K562, 48 h, read-out: GI; procedure, shortened: as §1
[6] = test system: SK-MEL-2; assay: Growth inhibition of human SK-MEL-2 cells at 10 uM after 48 hrs by SRB assay relative to control; conditions: SK-MEL-2, 48 h, read-out: GI; procedure, shortened: as §1
[7] = test system: SN12C; assay: Growth inhibition of human SN12C cells at 10 uM after 48 hrs by SRB assay relative to control; conditions: read-out: GI; procedure, shortened: as §1
[8] = test system: MDA-MB-468; assay: Growth inhibition of human MDA-MB-468 cells at 10 uM after 48 hrs by SRB assay relative to control; conditions: MDA-MB-468, 48 h, read-out: GI; procedure, shortened: as §1
[9] = test system: COLO 205; assay: Growth inhibition of human COLO205 cells at 10 uM after 48 hrs by SRB assay relative to control; conditions: COLO 205, 48 h, read-out: GI; procedure, shortened: as §1
[10] = test system: HCT-116; assay: Growth inhibition of human HCT116 cells at 10 uM after 48 hrs by SRB assay relative to control; conditions: HCT-116, 48 h, read-out: GI; procedure, shortened: as §1
[11] = test system: LOX IMVI; assay: Growth inhibition of human LOXIMVI cells at 10 uM after 48 hrs by SRB assay relative to control; conditions: read-out: GI; procedure, shortened: as §1
[12] = test system: UACC-257; assay: Growth inhibition of human UACC257 cells at 10 uM after 48 hrs by SRB assay relative to control; conditions: UACC-257, 48 h, read-out: GI; procedure, shortened: as §2
[13] = test system: SF-539; assay: Growth inhibition of human SF539 cells at 10 uM after 48 hrs by SRB assay relative to control; conditions: SF-539, 48 h, read-out: GI; procedure, shortened: as §1
[14] = test system: 786-0; assay: Growth inhibition of human 786-0 cells at 10 uM after 48 hrs by SRB assay relative to control; conditions: 786-0, 48 h, read-out: GI; procedure, shortened: as §1
[15] = test system: HOP-92; assay: Growth inhibition of human HOP92 cells at 10 uM after 48 hrs by SRB assay relative to control; conditions: HOP-92, 48 h, read-out: GI; procedure, shortened: as §1
[16] = test system: CCRF-CEM; assay: Growth inhibition of human CCRF-CEM cells at 10 uM after 48 hrs by SRB assay relative to control; conditions: read-out: GI; procedure, shortened: as §1
[17] = test system: HCT-15; assay: Growth inhibition of human HCT15 cells at 10 uM after 48 hrs by SRB assay relative to control; conditions: HCT-15, 48 h, read-out: GI; procedure, shortened: as §1
[18] = test system: U-251; assay: Growth inhibition of human U251 cells at 10 uM after 48 hrs by SRB assay relative to control; conditions: U-251, 48 h, read-out: GI; procedure, shortened: as §2
[19] = test system: NCI-H23; assay: Growth inhibition of human NCI-H23 cells at 10 uM after 48 hrs by SRB assay relative to control; conditions: NCI-H23, 48 h, read-out: GI; procedure, shortened: as §1
[20] = test system: Hs-578T; assay: Growth inhibition of human Hs 578T cells at 10 uM after 48 hrs by SRB assay relative to control; conditions: read-out: GI; procedure, shortened: as §1
[21] = test system: NCI/ADR-RES; assay: Growth inhibition of human NCI/ADR-RES cells at 10 uM after 48 hrs by SRB assay relative to control; conditions: read-out: GI; procedure, shortened: as §1
[22] = test system: SF-295; assay: Growth inhibition of human SF295 cells at 10 uM after 48 hrs by SRB assay relative to control; conditions: SF-295, 48 h, read-out: GI; procedure, shortened: as §1
[23] = test system: SR; assay: Growth inhibition of human SR cells at 10 uM after 48 hrs by SRB assay relative to control; conditions: read-out: GI; procedure, shortened: as §2
[24] = test system: DU-145; assay: Growth inhibition of human DU145 cells at 10 uM after 48 hrs by SRB assay relative to control; conditions: DU-145, 48 h, read-out: GI; procedure, shortened: as §1
[25] = test system: IGROV-1; assay: Growth inhibition of human IGROV1 cells at 10 uM after 48 hrs by SRB assay relative to control; conditions: IGROV-1, 48 h, read-out: GI; procedure, shortened: as §1
[26] = test system: MCF7; assay: Growth inhibition of human MCF7 cells at 10 uM after 48 hrs by SRB assay relative to control; conditions: MCF7, 48 h, read-out: GI; procedure, shortened: as §1
[27] = test system: A549; assay: Growth inhibition of human A549 cells at 10 uM after 48 hrs by SRB assay relative to control; conditions: A549, 48 h, read-out: GI; procedure, shortened: as §1
[28] = test system: RXF 393; assay: Growth inhibition of human RXF393 cells at 10 uM after 48 hrs by SRB assay relative to control; conditions: RXF 393, 48 h, read-out: GI; procedure, shortened: as §1
[29] = test system: SK-MEL-5; assay: Growth inhibition of human SK-MEL-5 cells at 10 uM after 48 hrs by SRB assay relative to control; conditions: SK-MEL-5, 48 h, read-out: GI; procedure, shortened: as §1
[30] = test system: NCI-H226; assay: Growth inhibition of human NCI-H226 cells at 10 uM after 48 hrs by SRB assay relative to control; conditions: NCI-H226, 48 h, read-out: GI; procedure, shortened: as §1
[31] = test system: RPMI-8226; assay: Growth inhibition of human RPMI8226 cells at 10 uM after 48 hrs by SRB assay relative to control; conditions: RPMI-8226, 48 h, read-out: GI; procedure, shortened: as §1
[32] = test system: Malme-3M; assay: Growth inhibition of human MALME-3M cells at 10 uM after 48 hrs by SRB assay relative to control; conditions: read-out: GI; procedure, shortened: as §1
[33] = test system: SK-MEL-28; assay: Growth inhibition of human SK-MEL-28 cells at 10 uM after 48 hrs by SRB assay relative to control; conditions: SK-MEL-28, 48 h, read-out: GI; procedure, shortened: as §1
[34] = test system: SNB-75; assay: Growth inhibition of human SNB75 cells at 10 uM after 48 hrs by SRB assay relative to control; conditions: SNB-75, 48 h, read-out: GI; procedure, shortened: as §2

Row | Structure (SMILES) | inhibition of growth at 10 µM [1] | inhibition of growth at 10 µM [2] | inhibition of growth at 10 µM [3] | inhibition of growth at 10 µM [4] | inhibition of growth at 10 µM [5] | inhibition of growth at 10 µM [6] | inhibition of growth at 10 µM [7] | inhibition of growth at 10 µM [8] | inhibition of growth at 10 µM [9] | inhibition of growth at 10 µM [10] | inhibition of growth at 10 µM [11] | inhibition of growth at 10 µM [12] | inhibition of growth at 10 µM [13] | inhibition of growth at 10 µM [14] | inhibition of growth at 10 µM [15] | inhibition of growth at 10 µM [16] | inhibition of growth at 10 µM [17] | inhibition of growth at 10 µM [18] | inhibition of growth at 10 µM [19] | inhibition of growth at 10 µM [20] | also measured
1 | COc1ccc(NC(=O)c2cccc(-c3cc(=O)c4c(OC)c(OC)c(OC)cc4o3)c2)cc1 | 21.2% | 26.3% | 24.5% | 15.7% | 50.4% | 15.3% | 35% | 24.3% | 30.6% | 36.6% | 75.4% | -2.76% | 27.7% | 29.3% | 52.7% | 50.7% | 52.9% | 13.9% | 28.7% | 41.6% | inhibition of growth at 10 µM [21]: 47.2%; inhibition of growth at 10 µM [22]: 33.6%; inhibition of growth at 10 µM [23]: 18.4%; inhibition of growth at 10 µM [24]: 26.3%; inhibition of growth at 10 µM [25]: 38.7%; inhibition of growth at 10 µM [26]: 21.1%; inhibition of growth at 10 µM [27]: 22.4%; inhibition of growth at 10 µM [28]: 59.9%; inhibition of growth at 10 µM [29]: 59.1%; inhibition of growth at 10 µM [30]: 18.5%; inhibition of growth at 10 µM [31]: 87.5%; inhibition of growth at 10 µM [32]: 21.4%; inhibition of growth at 10 µM [33]: 28.7%; inhibition of growth at 10 µM [34]: 19.7%
2 | COc1ccccc1NC(=O)c1cccc(-c2cc(=O)c3c(OC)c(OC)c(OC)cc3o2)c1 | 10.1% | 13.6% | 18.9% | 10.4% | 51.2% | 14.4% | 34.6% | 24.3% | 14.8% | 31.9% | 52.1% | -6.14% | 30.5% | 39.2% | 62.5% | 48.3% | 48.4% | 11% | 34% | 60% | inhibition of growth at 10 µM [21]: 46.7%; inhibition of growth at 10 µM [22]: 38.2%; inhibition of growth at 10 µM [23]: 32.4%; inhibition of growth at 10 µM [24]: 29.6%; inhibition of growth at 10 µM [25]: 27.5%; inhibition of growth at 10 µM [26]: 28.4%; inhibition of growth at 10 µM [27]: 31.1%; inhibition of growth at 10 µM [28]: 29.3%; inhibition of growth at 10 µM [29]: 58.4%; inhibition of growth at 10 µM [30]: 37.2%; inhibition of growth at 10 µM [31]: 73.7%; inhibition of growth at 10 µM [32]: 22.9%; inhibition of growth at 10 µM [33]: 24.6%; inhibition of growth at 10 µM [34]: 30.1%
